Data from ChEMBL document CHEMBL2384906, “Biological activity, design, synthesis and structure activity relationship of some novel derivatives of curcumin containing sulfonamides” (Eur J Med Chem, 2013).
≈ marks a conversion by molar mass, not a printed value. Calls of active or inactive are those of the source. The rule behind the calls is not given here.

Tests used:
Mus musculus = assay: Antiinflammatory activity in mouse assessed as inhibition of carrageenan-induced increase in paw volume at 200 mg/kg administered 1 hr prior to carrageenan challenge measured after 3 hrs relative to control; type: functional
Summary of the method: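 Mice were fasted 2 h and placed in groups of five. Controls received saline i.p. Phenylbutazone was given at 100 mg/kg i.p., curcumin at 200 mg/kg i.p., and derivatives at 200 mg/kg. After 1 h, 0.1 mL of 1% carrageenan in saline was injected subplantar into the right hind paw. Paw volume was followed by plethysmometer for 3 h, and % inhibition was calculated as (Vc − Vt)/Vc × 100.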

HCT-116 = assay: Cytotoxicity against human HCT116 cells after 24 hrs by MTT assay; type: functional, cell-based
Summary of the method: (§1)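 The MTT assay seeded 5 × 10⁴ cells per well and grew them 24 h in RPMI 1640 with compound at 2.5–200 µM. Medium without cells was the blank and adriamycin the positive control. MTT was added for 4 h at 37 °C, formazan was solubilised, and absorbance was read at 570 nm. IC50 is the concentration that cuts viability 50% against untreated cells.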

QG-56 = assay: Cytotoxicity against human QG56 cells after 24 hrs by MTT assay; type: functional, cell-based; summary of the method: as §1
HeLa = assay: Cytotoxicity against human HeLa cells after 24 hrs by MTT assay; type: functional, cell-based; summary of the method: as §1
HepG2 = assay: Cytotoxicity against human HepG2 cells after 24 hrs by MTT assay; type: functional, cell-based; summary of the method: as §1
Trichoderma viride [1] = assay: Antifungal activity against Trichoderma viride MTCC 1107 after 48 hrs; type: functional; settings: MTCC 1107, 48 h
Trichoderma viride [2] = assay: Antifungal activity against Trichoderma viride MTCC 1107 assessed as zone of inhibition at 20 uM after 48 hrs by disc diffusion method; type: functional; settings: MTCC 1107, 48 h, read-out: IZ
Summary of the method: (§2)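 Spores from 4-day potato dextrose agar cultures, suspended in sterile water at 1.5 × 10⁵ CFU/mL. 0.2 mL was spread on potato dextrose agar. 5 mm filter-paper discs soaked with test compound were laid on the lawn. Incubation was 48 h at 28 °C, then the inhibition zone was measured in mm. Fluconazole was the positive control and acetone the negative control.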

Trichoderma viride [3] = assay: Antifungal activity against Trichoderma viride MTCC 1107 assessed as zone of inhibition at 40 uM after 48 hrs by disc diffusion method; type: functional; settings: MTCC 1107, 48 h, read-out: IZ; summary of the method: as §2
Trichoderma viride [4] = assay: Antifungal activity against Trichoderma viride MTCC 1107 assessed as zone of inhibition at 80 uM after 48 hrs by disc diffusion method; type: functional; settings: MTCC 1107, 48 h, read-out: IZ; summary of the method: as §2
Curvularia lunata [5] = assay: Antifungal activity against Curvularia lunata MTCC 581 after 48 hrs; type: functional; settings: MTCC 581, 48 h
Curvularia lunata [6] = assay: Antifungal activity against Curvularia lunata MTCC 581 assessed as zone of inhibition at 20 uM after 48 hrs by disc diffusion method; type: functional; settings: MTCC 581, 48 h, read-out: IZ; summary of the method: as §2
Curvularia lunata [7] = assay: Antifungal activity against Curvularia lunata MTCC 581 assessed as zone of inhibition at 40 uM after 48 hrs by disc diffusion method; type: functional; settings: MTCC 581, 48 h, read-out: IZ; summary of the method: as §2
Aspergillus flavus [8] = assay: Antifungal activity against Aspergillus flavus MTCC 1021 after 48 hrs; type: functional; settings: MTCC 1021, 48 h
Curvularia lunata [9] = assay: Antifungal activity against Curvularia lunata MTCC 581 assessed as zone of inhibition at 80 uM after 48 hrs by disc diffusion method; type: functional; settings: MTCC 581, 48 h, read-out: IZ; summary of the method: as §2
Aspergillus flavus [10] = assay: Antifungal activity against Aspergillus flavus MTCC 1021 assessed as zone of inhibition at 20 uM after 48 hrs by disc diffusion method; type: functional; settings: MTCC 1021, 48 h, read-out: IZ; summary of the method: as §2
Aspergillus flavus [11] = assay: Antifungal activity against Aspergillus flavus MTCC 1021 assessed as zone of inhibition at 40 uM after 48 hrs by disc diffusion method; type: functional; settings: MTCC 1021, 48 h, read-out: IZ; summary of the method: as §2
Aspergillus flavus [12] = assay: Antifungal activity against Aspergillus flavus MTCC 1021 assessed as zone of inhibition at 80 uM after 48 hrs by disc diffusion method; type: functional; settings: MTCC 1021, 48 h, read-out: IZ; summary of the method: as §2
Aspergillus niger [13] = assay: Antifungal activity against Aspergillus niger MTCC 1108 after 48 hrs; type: functional; settings: MTCC 1108, 48 h
Aspergillus niger [14] = assay: Antifungal activity against Aspergillus niger MTCC 1108 assessed as zone of inhibition at 20 uM after 48 hrs by disc diffusion method; type: functional; settings: MTCC 1108, 48 h, read-out: IZ; summary of the method: as §2
Aspergillus niger [15] = assay: Antifungal activity against Aspergillus niger MTCC 1108 assessed as zone of inhibition at 40 uM after 48 hrs by disc diffusion method; type: functional; settings: MTCC 1108, 48 h, read-out: IZ; summary of the method: as §2
Aspergillus niger [16] = assay: Antifungal activity against Aspergillus niger MTCC 1108 assessed as zone of inhibition at 80 uM after 48 hrs by disc diffusion method; type: functional; settings: MTCC 1108, 48 h, read-out: IZ; summary of the method: as §2
Escherichia coli [17] = assay: Antimicrobial activity against Escherichia coli ATCC 35218 after 24 hrs by broth micro serial dilution method; type: functional; settings: ATCC 35218, 24 h
Summary of the method: (§3)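 This was broth microdilution in autoclaved Mueller-Hinton broth. 150 µL of compound per well was serially diluted […], and 50 µL of test organism was added. Plates were incubated 24 h at 37 °C and optical density was read.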

Escherichia coli [18] = assay: Antimicrobial activity against Escherichia coli ATCC 35218 assessed as diameter of inhibition zone at 80 uM after 24 hrs by Kirby -Baur disc diffusion method; type: functional
Summary of the method: (§4)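 Kirby-Bauer disc diffusion was used. Acetone stocks (160 µM) were serially doubled down to 80, 40 and 20 µM. 4 µL of each went onto 5 mm sterile paper discs, which were dried 30 min at 50 °C. Inoculum was 1.5 × 10⁸ CFU/mL diluted to 3 × 10² CFU/mL, and 50 µL was spread on Mueller-Hinton agar. After 24 h at 37 °C the inhibition-zone diameter was measured. Ciprofloxacin served as positive control.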

Pseudomonas aeruginosa [19] = assay: Antimicrobial activity against Pseudomonas aeruginosa ATCC 15499 after 24 hrs by broth micro serial dilution method; type: functional; settings: ATCC 15499, 24 h; summary of the method: as §3
Pseudomonas aeruginosa [20] = assay: Antimicrobial activity against Pseudomonas aeruginosa ATCC 15499 assessed as diameter of inhibition zone at 80 uM after 24 hrs by Kirby -Baur disc diffusion method; type: functional; summary of the method: as §4
Salmonella typhi [21] = assay: Antimicrobial activity against Salmonella typhi ATCC 23564 after 24 hrs by broth micro serial dilution method; type: functional; settings: Salmonella enterica subsp. enterica serovar Typhi
Salmonella typhi [22] = assay: Antimicrobial activity against Salmonella typhi ATCC 23564 assessed as diameter of inhibition zone at 80 uM after 24 hrs by Kirby -Baur disc diffusion method; type: functional; settings: Salmonella enterica subsp. enterica serovar Typhi
Bacillus cereus [23] = assay: Antimicrobial activity against Bacillus cereus MTCC 7350 after 24 hrs by broth micro serial dilution method; type: functional; summary of the method: as §3
Bacillus cereus [24] = assay: Antimicrobial activity against Bacillus cereus MTCC 7350 assessed as diameter of inhibition zone at 80 uM after 24 hrs by Kirby -Baur disc diffusion method; type: functional; summary of the method: as §4
Staphylococcus aureus [25] = assay: Antimicrobial activity against Staphylococcus aureus ATCC 11632 after 24 hrs by broth micro serial dilution method; type: functional; summary of the method: as §3
Staphylococcus aureus [26] = assay: Antimicrobial activity against Staphylococcus aureus ATCC 11632 assessed as diameter of inhibition zone at 80 uM after 24 hrs by Kirby -Baur disc diffusion method; type: functional; summary of the method: as §4

## COc1cc(/C=C/C(=O)C(/N=N/c2ccc(S(=O)(=O)Nc3ccccn3)cc2)=C(O)/C=C/c2ccc(O)c(OC)c2)ccc1O
Mus musculus
  inhibition in vivo at 200 mg/kg: 9.6%
HCT-116
  IC50: Not Active
QG-56
  IC50: Not Active
HeLa
  IC50: 100 µM
HepG2
  IC50: Not Active
Trichoderma viride [1]
  MIC: 40 µM (≈ 25.1 µg/mL)
Trichoderma viride [2]
  zone of inhibition at 20 µM: 10 mm
Trichoderma viride [3]
  zone of inhibition at 40 µM: 13 mm
Trichoderma viride [4]
  zone of inhibition at 80 µM: 17 mm
Curvularia lunata [5]
  MIC: 40 µM (≈ 25.1 µg/mL)
Curvularia lunata [6]
  zone of inhibition at 20 µM: 10 mm
Curvularia lunata [7]
  zone of inhibition at 40 µM: 13 mm
Aspergillus flavus [8]
  MIC: 40 µM (≈ 25.1 µg/mL)
Curvularia lunata [9]
  zone of inhibition at 80 µM: 17 mm
Aspergillus flavus [10]
  zone of inhibition at 20 µM: 9 mm
Aspergillus flavus [11]
  zone of inhibition at 40 µM: 12 mm
Aspergillus flavus [12]
  zone of inhibition at 80 µM: 13 mm
Aspergillus niger [13]
  MIC: 40 µM (≈ 25.1 µg/mL)
Aspergillus niger [14]
  zone of inhibition at 20 µM: 9 mm
Aspergillus niger [15]
  zone of inhibition at 40 µM: 11 mm
Aspergillus niger [16]
  zone of inhibition at 80 µM: 14 mm
Escherichia coli [17]
  MIC: > 80 µM
Escherichia coli [18]
  diameter of the inhibition zone (DIZ): inactive
Pseudomonas aeruginosa [19]
  MIC: > 80 µM
Pseudomonas aeruginosa [20]
  diameter of the inhibition zone (DIZ): inactive
Salmonella typhi [21]
  MIC: inactive
Salmonella typhi [22]
  diameter of the inhibition zone (DIZ): inactive
Bacillus cereus [23]
  MIC: inactive
Bacillus cereus [24]
  diameter of the inhibition zone (DIZ): inactive
Staphylococcus aureus [25]
  MIC: inactive
Staphylococcus aureus [26]
  diameter of the inhibition zone (DIZ): inactive
